# The source made the active and inactive calls. No cut-off for these calls is given here.
# Key:
# [1] = Selectivity index, ratio of IC50 for rat L6 cells to IC50 for chloroquine-resistant Plasmodium falciparum K1; assay type: toxicity, cell-based; settings: read-out: Ratio IC50
# L6 = assay: Cytotoxicity against rat L6 cells; assay type: cell-based
# In short: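 Rat L6 myoblasts served as the cytotoxicity measure. IC50 is the average of duplicate determinations.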
# Leishmania donovani = assay: Antileishmanial activity against Leishmania donovani MHOM/SD/62/1S-CL2D amastigotes; assay type: functional, organism-based
# In short: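 IC50 taken as the average of duplicate determinations against L. donovani.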
# [2] = test system: Trypanosoma brucei rhodesiense; assay: Antitrypanosomal activity against Trypanosoma brucei rhodesiense STIB900; assay type: functional, organism-based
# Plasmodium falciparum = assay: Antimalarial activity against chloroquine-resistant Plasmodium falciparum K1; assay type: functional, organism-based
# [3] = Selectivity index, ratio of IC50 for rat L6 cells to IC50 for Leishmania donovani MHOM/SD/62/1S-CL2D amastigotes; assay type: toxicity, cell-based; settings: read-out: Ratio IC50
# [4] = test system: Trypanosoma brucei rhodesiense; assay: Antitrypanosomal activity against Trypanosoma brucei rhodesiense STIB900 infected NMRI mouse assessed as infection cure rate at 20 mg/kg, ip dosed for 4 days; assay type: functional, organism-based; set-up: dose 20 mg/kg
# In short: (§1)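 Mice infected with T. b. rhodesiense STIB900 were dosed intraperitoneally once daily for 4 days. Outcome was scored as cured/infected animals out of groups of four, plus mean survival days post infection for mice showing parasitemia relapse.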
# [5] = test system: Trypanosoma brucei rhodesiense; assay: Antitrypanosomal activity against Trypanosoma brucei rhodesiense STIB900 infected NMRI mouse assessed mean survival time at 20 mg/kg, ip dosed for 4 days; assay type: functional; settings: route intraperitoneal
# [6] = Selectivity index, ratio of IC50 for rat L6 cells to IC50 for Trypanosoma brucei rhodesiense STIB900; assay type: toxicity, cell-based; settings: read-out: Ratio IC50
# [7] = test system: Trypanosoma brucei rhodesiense; assay: Antitrypanosomal activity against Trypanosoma brucei rhodesiense STIB900 infected NMRI mouse assessed mean survival time at 4 mg/kg, ip dosed for 4 days; assay type: functional; settings: route intraperitoneal
# [8] = test system: Trypanosoma brucei rhodesiense; assay: Antitrypanosomal activity against Trypanosoma brucei rhodesiense STIB900 infected NMRI mouse assessed as infection cure rate at 4 mg/kg, ip dosed for 4 days; assay type: functional, organism-based; set-up: dose 4 mg/kg
# [9] = test system: Trypanosoma brucei rhodesiense; assay: Antitrypanosomal activity against Trypanosoma brucei rhodesiense STIB900 infected NMRI mouse assessed mean survival time at 100 mg/kg, po dosed for 4 days; assay type: functional
# [10] = test system: Trypanosoma brucei rhodesiense; assay: Antitrypanosomal activity against Trypanosoma brucei rhodesiense STIB900 infected NMRI mouse assessed as infection cure rate at 10 mg/kg, ip dosed for 4 days; assay type: functional, organism-based; set-up: dose 10 mg/kg; in short: as §1
# [11] = test system: Trypanosoma brucei rhodesiense; assay: Antitrypanosomal activity against Trypanosoma brucei rhodesiense STIB900 infected NMRI mouse assessed mean survival time at 5 mg/kg, ip dosed for 4 days; assay type: functional; settings: route intraperitoneal
# [12] = test system: Trypanosoma brucei rhodesiense; assay: Antitrypanosomal activity against Trypanosoma brucei rhodesiense STIB900 infected NMRI mouse assessed as infection cure rate at 5 mg/kg, ip dosed for 4 days; assay type: functional, organism-based; set-up: dose 5 mg/kg; in short: as §1
# [13] = test system: Trypanosoma brucei rhodesiense; assay: Antitrypanosomal activity against Trypanosoma brucei rhodesiense STIB900 infected NMRI mouse assessed mean survival time at 10 mg/kg, ip dosed for 4 days; assay type: functional; settings: route intraperitoneal
# Mus musculus = assay: Toxicity in ip dosed NMRI mouse infected with Trypanosoma brucei rhodesiense STIB900; assay type: organism-based; settings: in vivo
# [14] = test system: Trypanosoma brucei rhodesiense; assay: Antitrypanosomal activity against Trypanosoma brucei rhodesiense STIB900 infected NMRI mouse assessed as infection cure rate at 100 mg/kg, po dosed for 4 days; assay type: functional, organism-based; set-up: dose 100 mg/kg
# In short: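 Mice infected with T. b. rhodesiense STIB900 received oral doses once daily for 4 days. Cure was scored as cured/infected animals, with mean survival days post infection for relapsing mice.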
Compound,selectivity ratio [1],IC50 (L6),IC50 (Leishmania donovani),IC50 [2],IC50 (Plasmodium falciparum),selectivity ratio [3],Activity [4],Survival [5],selectivity ratio [6],Survival [7],Activity [8],Survival [9],Activity [10],Survival [11],Activity [12],Survival [13],Activity (Mus musculus),Activity [14]
N=C(N)c1ccc(OCc2ccccc2COc2ccc(C(=N)N)cc2)cc1,197,30.1 µM,3.82 µM,0.144 µM,0.153 µM,7.87,inactive,13.5 days,209,–,–,–,–,–,–,–,–,–
c1cc(COc2ccc(C3=NCCN3)cc2)ccc1COc1ccc(C2=NCCN2)cc1,1680,30.2 µM,1.9 µM,0.38 µM,0.018 µM,15.9,inactive,15 days,79.5,–,–,–,–,–,–,–,–,–
Nc1nc(N)nc(Nc2ccc([As]3SCC(CO)S3)cc2)n1 (stereo unspecified) [MELARSOPROL],–,–,–,–,–,–,–,–,1220,>60 days,Active,–,–,–,–,–,–,–
N=C(NO)c1ccc(OCc2cccc(COc3ccc(C(=N)NO)cc3)c2)cc1,< 0.628,6.53 µM,> 100 µM,> 62.6 µM,> 10.4 µM,< 0.0653,–,–,< 0.104,–,–,>38.3 days,–,–,–,–,–,–
CC(C)NC(=N)c1ccc(OCc2cccc(COc3ccc(C(=N)NC(C)C)cc3)c2)cc1,> 46900,> 169 µM,7.27 µM,0.068 µM,0.0036 µM,> 23.2,–,–,> 2490,–,–,–,Active,>51.5 days,Active,>60 days,–,–
CC(C)NC(=N)c1ccc(OCc2ccc(COc3ccc(C(=N)NC(C)C)cc3)cc2)cc1,> 9820,> 167 µM,7.99 µM,0.0748 µM,0.017 µM,> 20.9,–,–,> 2230,–,–,–,–,17 days,inactive,–,Toxic,–
c1cc(OCc2ccc(COc3cccc(C4=NCCN4)c3)cc2)cc(C2=NCCN2)c1,175,19.8 µM,> 200 µM,1.42 µM,0.113 µM,< 0.099,–,–,13.9,–,–,–,–,–,–,–,–,–
CC(C)NC(=N)c1ccc(OCc2ccc(COc3ccc(C(=N)NC(C)C)cc3)c3ccccc23)cc1,625,41.8 µM,9.73 µM,0.313 µM,0.0669 µM,4.29,–,–,134,–,–,–,–,–,–,–,–,–
N=C(NO)c1cccc(OCc2cccc(COc3cccc(C(=N)NO)c3)c2)c1,4.12,8.6 µM,> 50 µM,7.71 µM,2.09 µM,< 0.172,–,–,1.12,–,–,14.5 days,–,–,–,–,–,inactive
N=C(N)c1ccc(OCc2cc(COc3ccc(C(=N)N)cc3)c3ccccc3c2)cc1,1250,68.8 µM,–,0.325 µM,0.0551 µM,–,inactive,12 days,212,–,–,–,–,–,–,–,–,–
c1cc(OCc2ccccc2COc2cccc(C3=NCCN3)c2)cc(C2=NCCN2)c1,184,66.5 µM,> 100 µM,24.2 µM,0.362 µM,< 0.665,–,–,2.75,–,–,–,–,–,–,–,–,–
CONC(=N)c1ccc(OCc2cccc(COc3ccc(C(=N)NOC)cc3)c2)cc1,> 3.46,> 33.6 µM,> 100 µM,30.4 µM,> 9.72 µM,< 0.336,–,–,> 1.11,–,–,6 days,–,–,–,–,–,inactive
N=C(N)c1cccc(OCc2ccc(COc3cccc(C(=N)N)c3)cc2)c1,119,8.02 µM,> 200 µM,0.0778 µM,0.0677 µM,< 0.0401,inactive,19.5 days,103,–,–,–,–,–,–,–,–,–
N=C(N)c1ccc(-c2ccc(-c3ccc(C(=N)N)cc3)o2)cc1 [FURAMIDINE],–,–,–,0.0032 µM,–,–,–,–,–,–,–,–,–,–,–,–,–,–
N=C(N)c1cccc(OCc2cccc(COc3cccc(C(=N)N)c3)c2)c1,3360,64.2 µM,–,0.0473 µM,0.0191 µM,–,–,–,1360,–,–,–,–,17 days,inactive,–,–,–
CC(C)NC(=N)c1ccc(OCc2ccccc2COc2ccc(C(=N)NC(C)C)cc2)cc1,15000,163 µM,11.7 µM,1.68 µM,0.0109 µM,14,–,–,97,–,–,–,–,–,–,–,–,–
c1ccc(COc2ccc(C3=NCCN3)cc2)c(COc2ccc(C3=NCCN3)cc2)c1,10500,109 µM,3.66 µM,0.647 µM,0.0104 µM,29.8,–,–,168,–,–,–,–,–,–,–,–,–
CC(C)NC(=N)c1cccc(OCc2ccccc2COc2cccc(C(=N)NC(C)C)c2)c1,> 1470,> 162 µM,> 30 µM,1.28 µM,0.111 µM,< 5.41,–,–,> 126,–,–,–,–,–,–,–,–,–
N=C(N)c1ccc(COc2ccc3cc(OCc4ccc(C(=N)N)cc4)ccc3c2)cc1,–,19.3 µM,7.12 µM,2.36 µM,–,–,–,–,–,–,–,–,–,–,–,–,–,–
N=C(N)c1ccc(OCCCCCOc2ccc(C(=N)N)cc2)cc1 [PENTAMIDINE],–,–,–,–,–,–,inactive,42.8 days,–,–,–,–,–,–,–,–,–,–
N=C(N)c1ccc(OCc2ccc(COc3ccc(C(=N)N)cc3)c3ccccc23)cc1,224,28.3 µM,–,0.234 µM,0.126 µM,–,–,–,121,–,–,–,–,–,–,–,–,–
c1cc(COc2ccc(C3=NCCN3)cc2)cc(COc2ccc(C3=NCCN3)cc2)c1,6860,123 µM,3.99 µM,0.0462 µM,0.018 µM,30.9,inactive,22.8 days,2670,–,–,–,–,–,–,–,–,–
N=C(N)c1ccc(OCc2cccc(COc3ccc(C(=N)N)cc3)c2)cc1,357,9.14 µM,3.26 µM,0.0021 µM,0.0256 µM,2.8,–,–,4350,–,–,–,–,–,–,>35.5 days,–,–
N=C(N)c1cccc(OCc2ccccc2COc2cccc(C(=N)N)c2)c1,775,84.6 µM,5.5 µM,0.14 µM,0.109 µM,15.4,–,–,602,–,–,–,–,–,–,>27.3 days,Toxic,–
N=C(N)c1ccc(OCc2ccc(COc3ccc(C(=N)N)cc3)cc2)cc1,194,12.4 µM,1.32 µM,0.0207 µM,0.064 µM,9.4,inactive,32 days,600,–,–,–,–,–,–,–,–,–
CC(C)NC(=N)c1cccc(OCc2ccc(COc3cccc(C(=N)NC(C)C)c3)cc2)c1,1830,87 µM,14.8 µM,1.2 µM,0.0474 µM,5.89,–,–,72.4,–,–,–,–,–,–,–,–,–

# From ChEMBL document CHEMBL1153610, “Synthesis and antiprotozoal activities of dicationic bis(phenoxymethyl)benzenes, bis(phenoxymethyl)naphthalenes, and bis(benzyloxy)naphthalenes” (Eur J Med Chem, 2009)
